The list is not random: actives were taken first. Their share in the collection is about 1.5%.
Calpain2 inh: inhibitors of pig calpain II; AID 1236; inhibition, % at 16 µM; purified calpain II, fluorogenic peptide substrate, 30 min; 220,000 tested, 0.37% active;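 active means inhibition above about 50%, limit read from the data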
Hsp70 act: Hsp70 transcriptional activation, primary screen; HeLa Hsp70 promoter luciferase reporter, luminescence; scaled: vehicle 0, proteasome-inhibitor control 100%; activation, % at 10 µM; 200,000 tested, 0.04% active;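 active means activation above the mean across all tested compounds plus 3 SD, cutoff set per campaign, cut at about 5.5% in these data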;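 further: 100% = MG132 at 30 µM as the positive control and 0% = DMSO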
Wee1 stabilizer: blocks degradation of human Wee1 kinase; P30291; HeLa Luc-Wee1K328M stability, luciferase luminescence; 100% = proteasome inhibitor MG132 effect; reporter increase, % at 5 µM; 220,000 tested, 1.2% active; AID 1321;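 active means activation above the mean of all tested compounds plus 3 SD, set per screening run, cut at about 8.8% in these data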;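 further: cells exposed to compound for 20 h before luminescence read; 0% = DMSO alone and 100% = MG132 at 30 µM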
Target sequence (P30291 whole entry K328M): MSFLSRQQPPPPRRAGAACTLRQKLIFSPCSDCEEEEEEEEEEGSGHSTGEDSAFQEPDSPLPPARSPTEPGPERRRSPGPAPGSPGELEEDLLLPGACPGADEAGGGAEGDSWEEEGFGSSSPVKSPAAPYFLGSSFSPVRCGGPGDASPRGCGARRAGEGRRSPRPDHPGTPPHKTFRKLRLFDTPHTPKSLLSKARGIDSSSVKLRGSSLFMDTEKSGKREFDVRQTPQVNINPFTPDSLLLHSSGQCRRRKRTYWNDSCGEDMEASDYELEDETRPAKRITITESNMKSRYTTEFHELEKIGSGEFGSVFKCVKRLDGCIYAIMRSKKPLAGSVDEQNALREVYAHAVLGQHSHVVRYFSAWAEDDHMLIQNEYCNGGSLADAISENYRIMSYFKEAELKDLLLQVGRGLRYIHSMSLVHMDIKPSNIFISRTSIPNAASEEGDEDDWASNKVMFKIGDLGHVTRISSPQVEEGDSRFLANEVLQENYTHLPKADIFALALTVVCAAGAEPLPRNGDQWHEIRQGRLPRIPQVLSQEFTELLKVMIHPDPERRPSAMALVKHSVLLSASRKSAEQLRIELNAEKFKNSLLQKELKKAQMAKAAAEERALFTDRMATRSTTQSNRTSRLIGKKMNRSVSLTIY
Pf gamet viab: kills late stage P. falciparum gametocytes; 150,000 tested, 0.065% active; inhibition, % at 10.9 µM; AID 743093; P. falciparum stage V gametocytes, ATP luminescence, 24 h;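 active means inhibition above the mean plus 3 SD of compounds within the control limits, set per campaign, cut at about 38% in these data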;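 further: 0% = DMSO wells and 100% = medium only without gametocytes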
Mdm2 ligase inh: inhibitors of human Mdm2 E3 ubiquitin ligase; Q00987; cell-based MDM2 ubiquitination luciferase reporter, 2 h; 0 = plate control, 100 = twice control, blank-subtracted; 210,000 tested, 0.11% active; signal enhancement, % at 5 µM;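 active means signal enhancement of 30% or more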;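 further: luminescence tracks abundance of the self-degrading MDM2-luciferase fusion protein; higher signal means inhibition of MDM2 E3 ligase activity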
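Test system: stable mammalian line carrying autodegrading MDM2–luciferase fusion reporter; quantity: 2000 cells in each well; times: 4 h cell settling then 2 h compound exposure, 37 °C; detection: luminescence with SteadyLite reagent, 15 min at room temperature; evaluation: percent signal gain over controls, blank-subtracted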
The depositor's hits bear a star; i = inactive; nt = not tested or not shown.

SMILES	Calpain2 inh	Hsp70 act	Wee1 stabilizer	Pf gamet viab	Mdm2 ligase inh
COc1cc(C(=O)NCCCn2ccnc2)cc(OC)c1OC	-9.5	0.0	3.3	0.0	-16.6
CN1C(=C2C(=O)OC(C)(C)OC2=O)Sc2ccccc21	-42.4	0.0	8.8*	-7.8	-18.3
Cc1ccc2nc(N/C(=N/S(=O)(=O)c3ccc(F)cc3)c3ccccc3)sc2c1	-116.0	-0.2	-1.9	-3.5	-16.9
CC(=O)OCC(=O)[C@@]12OC(C)(C)O[C@@H]1C[C@H]1[C@@H]3C[C@H](F)C4=CC(=O)C=C[C@]4(C)[C@@]3(F)[C@@H](O)C[C@@]12C	23.0	-0.4	10.8*	nt	nt
CCOC(=O)CC(=O)CSc1nc(-c2cccnc2)ccc1C#N	i	-0.4	-1.8	-3.7	-10.1
CC(C)(C)NC(=O)c1ccc(Sc2ccccc2)c([N+](=O)[O-])c1	54.1*	0.0	-1.3	-25.4	-6.9
O=C(NNC1=NCCN1Cc1ccccc1)c1cccc(C(F)(F)F)c1	-11.7	nt	10.5*	-6.5	7.7
O=C(CSc1ncn[nH]1)N1CCN(S(=O)(=O)c2ccccc2)CC1	-32.3	-0.2	10.8*	nt	-4.8
O=C(CN1CCCCCCC1)N/N=C/c1ccc(F)cc1F	24.1	-0.3	9.6*	nt	-0.3
O=C(CN1C(=O)c2ccccc2C1=O)Nc1ccc(Cl)cn1	7.3	-0.3	10.2*	-16.7	-4.1
COc1ccccc1-n1cnnc1SCC(=O)Nc1cccnc1Cl	-13.7	-0.3	-0.4	nt	-0.8
N/C(=N\OC(=O)Cc1ccc(Cl)cc1)c1cccnc1	18.7	-0.3	-1.6	nt	-2.0
CCOc1ccc(NC(=O)c2ccc(S(=O)(=O)N(C)C)cc2)cc1	-9.8	-0.5	2.0	nt	-6.3
O=S(=O)(c1cc(Cl)c(Cl)cc1Cl)N1CCN2CCCC2C1 (stereo not given)	nt	nt	nt	-4.0	nt
COc1cc(NC(=O)COC(=O)/C=C/c2ccccc2Cl)cc(OC)c1	4.2	-0.3	9.0*	-5.0	7.5
Cn1c2c(c(=O)n(C)c1=O)C(CC(=O)Nc1ccccc1)C(=O)N2 (stereo not given)	91.9*	-0.1	4.4	nt	-14.7
COc1cc(/C=N/N2CCN(Cc3ccccc3)CC2)cc(OC)c1OC(C)=O	nt	nt	nt	4.6	nt
CCN(CC)S(=O)(=O)c1ccc(C)c(NC(=S)NNC(=O)C2CC2)c1	76.4*	-0.1	-2.6	nt	2.9
COc1ccc(C(=O)NCCSC2CCCCC2)cc1	-2.3	-0.3	2.1	nt	40.5*
Cc1cc(C(=O)NNC(=O)c2cccc(C(F)(F)F)c2)no1	9.1	nt	-3.1	-0.8	-19.7
COc1cc(F)cc(-c2ccc3c(c2)c(C#Cc2ccsc2)c(-c2cc(OC)cc(OC)c2)n3C)c1	nt	nt	nt	-0.6	nt
CC(=O)Nc1ccc(CN2CCCC(C(=O)c3cccc(C(F)(F)F)c3)C2)cc1 (stereo not given)	-10.7	0.4	2.7	nt	-11.7
COc1ccccc1/C=C(\NC(=O)c1ccc(OC)c(OC)c1)C(=O)Nc1cc([N+](=O)[O-])ccc1C	-53.5	-0.5	10.4*	nt	-6.8
CC(C)n1c(=S)[nH]c2scc(-c3cccs3)c2c1=O	59.5*	nt	9.1*	3.4	-12.3
COc1ccc(CNc2oc(COc3ccc(Cl)cc3)nc2C#N)cc1	53.8*	-0.3	1.1	8.4	-5.5
SMILES	Calpain2 inh	Hsp70 act	Wee1 stabilizer	Pf gamet viab	Mdm2 ligase inh
O=C(COC(=O)CNC(=O)C1CCCCC1)Nc1ccccc1Cl	nt	nt	nt	3.3	nt
COc1ccc(CC(C)Nc2cccc(SC)c2)cc1 (stereo not given)	nt	nt	nt	-7.0	nt
O=C(COc1ccc([N+](=O)[O-])cc1)NCc1cccnc1	-0.9	-0.1	9.2*	23.6	-3.0
COc1cc2c(cc1OC)CN(C(=S)Nc1ccc(C)cc1C)CC2	-13.5	0.3	-1.0	47.5*	-6.5
Cc1cc(C)cc(SCc2noc(C(=O)NCCC(C)C)c2C(=O)NCCC(C)C)c1	nt	nt	nt	3.5	nt
COc1ccc(CCC(=O)Nc2nnc(C)s2)cc1	nt	nt	nt	-31.4	nt
O=C(NCc1ccccc1)c1ccc2c(=O)n(CC3CCCO3)c(=S)[nH]c2c1 (stereo not given)	22.3	-0.4	-0.8	22.4	-2.7
CCn1c(=S)[nH]c2scc(-c3cccs3)c2c1=O	27.2	-0.2	-1.7	17.2	-19.5
CC(C)C[C@H](NC(=O)c1nc[nH]c1C(=O)NCCCCCNC(=O)OC(C)(C)C)C(=O)OC(C)(C)C	51.4*	-0.2	-0.9	-3.0	nt
COc1ccc(-c2nc(C#N)c(NCCN(C)C)o2)cc1	-270.8	-0.2	9.1*	nt	-5.5
Cc1cccc(NC(=O)c2ccc(NCC3CCCO3)c([N+](=O)[O-])c2)c1 (stereo not given)	-7.5	-0.2	-0.9	-0.1	-2.2
COc1c(Cl)cc(C(=O)Nc2ccccc2-c2ccccc2)cc1Cl	53.7*	-0.4	-1.9	nt	-4.8
CC(C)Cn1c(=O)c(C(=O)NCc2ccccn2)c(O)c2ccccc21	-23.8	-0.3	12.0*	-8.2	-16.3
CCCCN1C(=O)NC(NC(=O)C2CC2)(C(F)(F)F)C1=O (stereo not given)	-2.4	-0.2	5.5	-7.5	5.9
Cc1ccc2nc(-c3ccc(NC(=O)COC(=O)c4ccc(Br)o4)cc3)sc2c1	-146.8	-0.4	7.3	nt	-34.3
CCc1ccc(OCCNC(=O)c2ccc(S(=O)(=O)N(C)C)cc2)cc1	17.4	0.0	9.9*	-4.1	-7.2
OCCC1CN(Cc2cccn2-c2ccccn2)CCN1C1CCCCC1 (stereo not given)	-6.2	0.1	2.3	nt	-2.2
NNC(=O)c1ccc(CN2C(=O)c3cccc4cccc2c34)cc1	-73.7	-0.3	1.6	21.1	-10.9
COCCn1c(-c2ccco2)csc1=Nc1cccnc1	-26.0	-0.2	-0.9	nt	-12.9
Cn1c(=O)cc(OCC(=O)NCc2cccs2)c2ccccc21	-21.2	-0.1	0.2	-5.9	35.3*
CC(Sc1ccccc1)C(=O)NCCc1ccccc1 (stereo not given)	nt	nt	nt	16.7	nt
COc1ccc(C(CNC(=O)Cc2ccccc2F)N2CCCCC2)cc1 (stereo not given)	42.3	-0.2	-0.2	nt	-5.5
Cc1ccc(C(=O)NN2C(=O)/C(=C/c3cccn3C)SC2=S)cc1	-10.7	0.0	-0.3	10.7	30.4*
CC1=C(C(=O)OCC(C)C)C23C(=O)c4ccccc4C2(O1)OC(N)=C3C#N (stereo not given)	59.4*	-0.2	-0.2	14.3	-8.7
CCOc1ccc(-c2ccc(SCC)nn2)cc1	-11.6	-0.3	9.0*	0.5	-46.2
COc1ccc(/C=C2\C(=O)c3ccccc3OC2c2ccccc2)cc1 (stereo not given)	-8.1	nt	10.4*	-1.8	-15.5
CC(C)(C)C(C(=O)Oc1ccccc1)c1ccccc1 (stereo not given)	nt	nt	nt	5.5	nt
O=C1C=C(Nc2ccccc2)C(=O)c2ccccc21	57.2*	0.1	4.7	nt	-30.8
CN(C(=O)c1ccc(NC(=O)Cc2ccc(NC(=O)C3CCCN(C(=O)C4CC4)C3)cc2)cc1)C1CC1 (stereo not given)	nt	nt	nt	3.5	nt
O=C(CN1C(=O)c2ccccc2C1=O)Nc1ccc(-c2nc3ccccc3o2)cc1	95.9*	-0.2	1.0	nt	-3.2

Bioassay records from PubChem.
